According to ChEMBL document CHEMBL3351495, “Anti-inflammatory components of Chrysanthemum indicum flowers” (Bioorg Med Chem Lett, 2015):
Activity calls are given as the source filed them. The rule behind the calls is not given here.

Tests used:
RAW264.7 [1] = experiment: Antiinflammatory activity in mouse RAW264.7 cells assessed as inhibition of LPS-stimulated TNFalpha production at 0.4 to 2 uM by ELISA; format: functional, cell-based
Outline: (§1)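 RAW 264.7 cells were stimulated with LPS, with or without each compound at 0.4, 2.0 and 10.0 μM, and secreted TNF-α was measured. Concentrations were kept below 50 μM, the level checked by MTT for viability. Values are mean ± SD from at least three independent experiments, each run in triplicate.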

RAW264.7 [2] = experiment: Cytotoxicity against mouse RAW264.7 cells at 50 uM by MTT assay; format: cell-based; conditions: raw264.7, 50 µM
RAW264.7 [3] = experiment: Antiinflammatory activity in mouse RAW264.7 cells assessed as inhibition of LPS-stimulated nitric oxide production at 0.4 to 10 uM after 24 hrs by Griess assay; format: functional, cell-based
Outline: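 NO made by LPS-stimulated RAW 264.7 cells was measured by Griess reaction. Each compound was screened at 0.4, 2.0 and 10.0 μM, all below the 50 μM level checked for viability by MTT. Results are mean ± SD from at least three independent experiments run in triplicate.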

RAW264.7 [4] = experiment: Antiinflammatory activity in mouse RAW264.7 cells assessed as inhibition of LPS-stimulated TNFalpha production at 10 uM by ELISA; format: functional; outline: as §1
RAW264.7 [5] = experiment: Antiinflammatory activity in mouse RAW264.7 cells assessed as inhibition of LPS-stimulated TNFalpha production at 2 uM by ELISA; format: functional; outline: as §1
RAW264.7 [6] = experiment: Antiinflammatory activity in mouse RAW264.7 cells assessed as inhibition of LPS-stimulated nitric oxide production at 10 uM after 24 hrs by Griess assay; format: functional; conditions: RAW264.7, 24 h
Outline: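 Nitrite in the medium measured by Griess reaction and given as % inhibition of NO production. Celecoxib (1.0 μM) served as reference. Mean SD of at least three independent experiments, each in triplicate.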

RAW264.7 [7] = experiment: Inhibition of iNOS protein expression in LPS-stimulated mouse RAW264.7 cells by Western blot analysis; format: functional, cell-based
Outline: (§2)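 RAW 264.7 cells exposed to LPS (1 μg/ml) with or without test agent at 0.4, 2 and 10 μM. Celecoxib (1 μM) served as reference. COX-2 and iNOS protein detected by Western blot, with actin as loading control.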

RAW264.7 [8] = experiment: Inhibition of COX2 protein expression in LPS-stimulated mouse RAW264.7 cells by Western blot analysis; format: functional, cell-based; outline: as §2

SMILES | inhibition (RAW264.7 [1]) | Activity (RAW264.7 [2]) | inhibition (RAW264.7 [3]) | inhibition at 10 µM (RAW264.7 [4]) [%] | inhibition at 2 µM (RAW264.7 [5]) [%] | inhibition at 10 µM (RAW264.7 [6]) [%] | inhibition (RAW264.7 [7]) | inhibition (RAW264.7 [8])
OC[C@H]1O[C@@H](OCc2ccccc2)[C@H](O)[C@@H](O)[C@@H]1O | inactive | Non-toxic | inactive | – | – | – | – | –
COc1cc(-c2oc3cc(O)cc(O)c3c(=O)c2O[C@@H]2O[C@H](CO)[C@@H](O)[C@H](O)[C@H]2O)ccc1O | – | Non-toxic | inactive | – | – | – | – | –
COC(=O)[C@]1(O)C[C@@H](O)[C@@H](OC(=O)/C=C/c2ccc(O)c(O)c2)[C@H](O)C1 | inactive | Non-toxic | inactive | – | – | – | – | –
CC[C@H](C)C(=O)OC[C@@H]1O[C@@]2(C(=O)OC)C[C@@H](O)[C@@H](O)[C@@H]1O2 | – | Non-toxic | inactive | 22 | 14.4 | – | – | –
CC1=C(C/C=C\CCO[C@@H]2O[C@H](CO)[C@@H](O)[C@H](O)[C@H]2O)C(=O)CC1 | – | Non-toxic | inactive | 23 | 11.8 | – | – | –
COC(=O)[C@]1(O)C[C@@H](OC(=O)/C=C/c2ccc(O)c(O)c2)[C@@H](O)[C@H](OC(=O)/C=C/c2ccc(O)c(O)c2)C1 | – | Non-toxic | inactive | – | – | – | – | –
COC(=O)[C@]1(O)C[C@@H](O)[C@@H](OC(=O)/C=C/c2ccc(O)c(O)c2)[C@H](OC(=O)/C=C/c2ccc(O)c(O)c2)C1 | inactive | Non-toxic | inactive | 13 | – | – | – | –
OC[C@H]1O[C@@H](OCCc2ccccc2)[C@H](O)[C@@H](O)[C@@H]1O | inactive | Non-toxic | inactive | 13 | – | – | – | –
O=c1cc(-c2ccc(O)cc2)oc2cc(O[C@@H]3O[C@H](CO)[C@@H](O)[C@H](O)[C@H]3O)cc(O)c12 [APIGETRIN] | – | Non-toxic | inactive | – | – | – | – | –
COC(=O)[C@]1(O)C[C@@H](O)[C@@H](O)[C@H](OC(=O)/C=C/c2ccc(O)c(O)c2)C1 [CHLOROGENIC ACID METHYL ESTER] | inactive | Non-toxic | inactive | – | – | – | – | –
O=C(/C=C/c1ccc(O)c(O)c1)O[C@@H]1C[C@](O)(C(=O)O)C[C@@H](O)[C@H]1O [CHLOROGENIC ACID] | – | Non-toxic | inactive | 24.7 | 16.1 | – | – | –
O=C(/C=C/c1ccc(O)c(O)c1)O[C@@H]1C[C@@](OC(=O)/C=C/c2ccc(O)c(O)c2)(C(=O)O)C[C@@H](O)[C@@H]1O [CYNARIN] | inactive | Non-toxic | inactive | – | – | – | – | –
COc1cc(CCCO)cc(OC)c1O[C@@H]1O[C@H](CO)[C@@H](O)[C@H](O)[C@H]1O [DIHYDROSYRINGIN] | inactive | Non-toxic | inactive | 13 | – | – | – | –
O=c1cc(-c2ccc(O)c(O)c2)oc2cc(O[C@@H]3O[C@H](CO)[C@@H](O)[C@H](O)[C@H]3O)cc(O)c12 [GALUTEOLIN] | inactive | Non-toxic | inactive | 13 | – | – | – | –
O=c1c(O)c(-c2ccc(O)c(O)c2)oc2cc(O)cc(O)c12 [QUERCETIN] | inactive | Non-toxic | – | 13 | – | 46.1 | Dose-dependent effect | Dose-dependent effect
O=c1c(O)c(-c2ccc(O)c(O)c2)oc2cc(O[C@@H]3O[C@H](CO)[C@@H](O)[C@H](O)[C@H]3O)cc(O)c12 [QUERCIMERITRIN] | inactive | Non-toxic | – | 13 | – | 36.5 | Dose-dependent effect | Dose-dependent effect
COc1cc(/C=C/CO)cc(OC)c1O[C@@H]1O[C@H](CO)[C@@H](O)[C@H](O)[C@H]1O [SYRINGIN] | inactive | Non-toxic | inactive | 13 | – | – | – | –
COc1cc(-c2cc(=O)c3c(O)cc(O)cc3o2)cc(OC)c1O [TRICIN] | – | Non-toxic | inactive | – | – | – | – | –
